From ChEMBL document CHEMBL1153167, “Gastroprotective flavonoid constituents from Oroxylum indicum Vent” (Bioorg Med Chem Lett, 2010)
Active and inactive are the calls of the source.

Columns and labels:
Format in all cases: functional, organism-based
Set-up in all cases: dose 25 mg/kg
Rattus norvegicus [1] = assay: Gastroprotective activity against pylorus ligation-induced ulcer in 48 hrs fasted Wistar rat at 25 mg/kg rat pretreated 1 hr before pylorus ligation measured after 4 hrs
Summary of the method: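 Rats fasted 48 h, six per group, were dosed as a 1% Tween-80 suspension at 1 mL per rat. After 1 h the pylorus was ligated under anesthesia. Animals were killed 4 h after ligation for evaluation. Read-out is % protection, mean ± SD.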

Rattus norvegicus [2] = assay: Gastroprotective activity against cold restraint-induced ulceritis in Wistar rat at 25 mg/kg, po pretreated before cold restraination measured after 2 hrs
Summary of the method: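 After the oral dose, rats (six per group) were restrained at 4 °C for 2 h. The stomach was then opened along the greater curvature and severity was scored as mean ulcer index. Read-out is % protection, mean ± SD.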

Rattus norvegicus [3] = assay: Gastroprotective activity against ethanol-induced ulceritis in 48 hrs fasted Wistar rat at 25 mg/kg, po pretreated 1 hr before ethanol challenge followed by pylorus ligation measured after 4 hrs
Summary of the method: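 Rats fasted 48 h, six per group, were dosed orally. Ethanol was given intragastrically 1 h later. One hour after the ethanol, the pylorus was ligated under anesthesia. Animals were killed 4 h after ligation and ulcers were indexed. Read-out is % protection, mean ± SD.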

Rattus norvegicus [4] = assay: Gastroprotective activity against aspirin-induced ulceritis in Wistar rat at 25 mg/kg, po pretreated 5 days before aspirin challenge measured after 24 hrs of fasting
Summary of the method: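 Rats, six per group, were dosed with test sample for five days, then given aspirin 200 mg/kg body weight suspended in 1% Tween-80. They were fasted 24 h and killed by cervical dislocation. Stomachs were opened along the greater curvature, washed with lukewarm saline and scored for ulcer index under a dissecting microscope. Read-out is % protection, mean ± SD.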

Measured: Activity

COc1c(O)cc2oc(-c3ccccc3)cc(=O)c2c1O
active: all assays above

COc1cc(O)c2c(=O)cc(-c3c(OC)cccc3O[C@H]3O[C@@H](CO)[C@H](O)[C@@H](O)[C@@H]3O)oc2c1
inactive: all assays above

COc1ccc(-c2cc(=O)c3c(O)cc(OC)cc3o2)cc1
inactive: all assays above

COc1c(O)cc2c(c1O)C(=O)C[C@@H](c1ccccc1)O2
active: all assays above

O=c1cc(-c2ccccc2)oc2cc(O)cc(O)c12
active: all assays above

COc1cc(O)c2c(=O)cc(-c3ccccc3)oc2c1
inactive: all assays above
